Experiments:
Type in all cases: functional
Conditions in all cases: route oral
Rattus norvegicus [1] = experiment: Compound was tested for the inhibition of rat reversed passive Arthus pleurisy after peroral administration of 100 mg/kg dose at 3.37*10e6 no of cells with 3.62*10e6 cells of control
Outline: (§1)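 Male Wistar rats (about 250 g) under ether received 0.2 mL rabbit anti-egg-albumin antiserum intrapleurally. Thirty min later they got 15 mg EA/100 g body weight in 0.1 mL saline iv. Compounds were given orally beforehand. Rats were killed 4.5 h after induction and the thoracic cavity rinsed with 5 mL saline. Exudate volume and infiltrated cell count were read as mean ± SE. % inhibition is versus control.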

Rattus norvegicus [2] = experiment: Compound was tested for the inhibition of rat reversed passive Arthus pleurisy after peroral administration of 100 mg/kg dose at 0.61 mL of exudate volume with 0.54 mL of control (injected intrapleurally)
Outline: (§2)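 Male Wistar rats (about 250 g) were given compound orally before the antiserum. Under ether anesthesia, 0.2 mL rabbit anti-egg albumin antiserum was injected intrapleurally. After 30 min, egg albumin (15 mg/100 g body weight in 0.1 mL saline) was given iv. Rats were killed 4.5 h later and the thoracic cavity was rinsed with 5 mL saline. Exudate volume and infiltrated cell number were measured, with inhibition % versus controls as mean ± SEM.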

Rattus norvegicus [3] = experiment: Inhibition of Zymosan-induced rat's paw edema(ZPE) after peroral administration of 100 mg/kg dose.
Outline: (§3)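 Male Wistar rats (about 150 g) were dosed orally with compound suspended in 5% arabic gum, 1 h before a subplantar hind-paw injection of 0.1 mL saline. The irritant was 1% zymosan for 33 or 1% λ-carrageenin for 34. Paw volume was measured by plethysmograph before dosing and at 4 h (zymosan) or 3 h (carrageenin). Swelling is relative to initial volume, as mean ± SEM. % inhibition is versus the control group's mean swelling.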

Rattus norvegicus [4] = experiment: Antiinflammatory activity on Carrageenan rat's paw edema(CPE) after peroral administration of 100 mg/kg dose with control swelling of 68.1%
Rattus norvegicus [5] = experiment: Antiinflammatory activity on Zymosan-induced rat's paw edema(ZPE) after peroral administration of 100 mg/kg dose with control swelling of 62.0%
Outline: (§4)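 Male Wistar rats weighing about 150 g were dosed orally with compound suspended in 5% arabic gum. 1 h later, 1% zymosan in 0.1 mL saline was injected subplantarly into the hind paw. Paw volume was measured by plethysmograph before dosing and 4 h after zymosan, with edema as the volume difference. Inhibition % was derived from mean swelling versus the control group.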

Rattus norvegicus [6] = experiment: Inhibition of carrageenan-induced rat's paw edema (CPE) after peroral administration of 100 mg/kg dose.; outline: as §3
Rattus norvegicus [7] = experiment: Compound was tested for the inhibition of rat reversed passive Arthus pleurisy after peroral administration of 100 mg/kg dose at 3.82*10e6 no of cells with 3.62*10e6 cells of control; outline: as §1
Rattus norvegicus [8] = experiment: Compound was tested for the inhibition of rat reversed passive Arthus pleurisy after peroral administration of 100 mg/kg dose at 0.72 mL of exudate volume with 0.54 mL of control (injected intrapleurally); outline: as §2
Rattus norvegicus [9] = experiment: Antiinflammatory activity on Carrageenan rat's paw edema(CPE) after peroral administration of 100 mg/kg dose with control swelling of 64.2%
Rattus norvegicus [10] = experiment: Antiinflammatory activity on Zymosan-induced rat's paw edema(ZPE) after peroral administration of 100 mg/kg dose with control swelling of 71.7%; outline: as §4
Rattus norvegicus [11] = experiment: Compound was tested for the inhibition of rat reversed passive Arthus pleurisy after peroral administration of 100 mg/kg dose at 3.02*10e6 no of cells with 3.37*10e cells of control; outline: as §2
Rattus norvegicus [12] = experiment: Compound was tested for the inhibition of rat reversed passive Arthus pleurisy after peroral administration of 100 mg/kg dose at 0.43 mL of exudate volume with 0.46 mL of control (injected intrapleurally); outline: as §2
Rattus norvegicus [13] = experiment: Antiinflammatory activity on Carrageenan rat's paw edema(CPE) after peroral administration of 100 mg/kg dose with control swelling of 65.6%
Rattus norvegicus [14] = experiment: Antiinflammatory activity on Zymosan-induced rat's paw edema(ZPE) after peroral administration of 100 mg/kg dose with control swelling of 61.0%; outline: as §4
Rattus norvegicus [15] = experiment: Compound was tested for the inhibition of rat reversed passive Arthus pleurisy after peroral administration of 10 mg/kg dose at 0.44 mL of exudate volume with 0.55 mL of control (injected intrapleurally); outline: as §2
Rattus norvegicus [16] = experiment: Compound was tested for the inhibition of rat reversed passive Arthus pleurisy after peroral administration of 10 mg/kg dose at 3.2*10e6 no of cells with 2.77*10e6 cells of control; outline: as §2
Rattus norvegicus [17] = experiment: Compound was tested for the inhibition of rat reversed passive Arthus pleurisy after peroral administration of 3 mg/kg dose at 0.59 mL of exudate volume with 0.55 mL of control (injected intrapleurally); outline: as §1
Rattus norvegicus [18] = experiment: Compound was tested for the inhibition of rat reversed passive Arthus pleurisy after peroral administration of 3 mg/kg dose at 4.01*10e6 no of cells with 2.77*10e6 cells of control; outline: as §1

## O=C(NCc1ccccc1)c1c(O)c2cccnc2n(-c2ccccc2)c1=O
Rattus norvegicus [1]
  inhibition in vivo at 100 mg/kg: 9.6%
Rattus norvegicus [2]
  inhibition in vivo at 100 mg/kg: -14.3%
Rattus norvegicus [3]
  inhibition in vivo at 100 mg/kg: 1.6%
Rattus norvegicus [4]
  Swelling: 60.4%
Rattus norvegicus [5]
  Swelling: 60.3%
Rattus norvegicus [6]
  inhibition in vivo at 100 mg/kg: 11.3%

## CCCCNC(=O)c1c(O)c2cccnc2n(-c2ccccc2)c1=O
Rattus norvegicus [7]
  inhibition in vivo at 100 mg/kg: 7.7%
Rattus norvegicus [3]
  inhibition in vivo at 100 mg/kg: 12.8%
Rattus norvegicus [8]
  inhibition in vivo at 100 mg/kg: -36.7%
Rattus norvegicus [9]
  Swelling: 51.1%
Rattus norvegicus [10]
  Swelling: 62.5%
Rattus norvegicus [6]
  inhibition in vivo at 100 mg/kg: 20.4%

## O=C(NN1CCOCC1)c1c(O)c2cccnc2n(-c2ccccc2)c1=O
Rattus norvegicus [11]
  inhibition in vivo at 100 mg/kg: 10.4%
Rattus norvegicus [12]
  inhibition in vivo at 100 mg/kg: 14.6%
Rattus norvegicus [3]
  inhibition in vivo at 100 mg/kg: -8.5%
Rattus norvegicus [13]
  Swelling: 82.8%
Rattus norvegicus [14]
  Swelling: 66.2%
Rattus norvegicus [6]
  inhibition in vivo at 100 mg/kg: -26.2%

## COc1ccc2c(c1)c(CC(=O)O)c(C)n2C(=O)c1ccc(Cl)cc1 [INDOMETHACIN]
Rattus norvegicus [15]
  inhibition in vivo at 10 mg/kg: 23.9%
Rattus norvegicus [16]
  inhibition in vivo at 10 mg/kg: -20.9%
Rattus norvegicus [17]
  inhibition in vivo at 3 mg/kg: -8.7%
Rattus norvegicus [18]
  inhibition in vivo at 3 mg/kg: -60.2%

— ChEMBL document CHEMBL1126267, “A novel synthesis and potent antiinflammatory activity of 4-hydroxy-2(1H)-oxo-1-phenyl-1,8-naphthyridine-3-carboxamides” (1992)
